Test results reported in ChEMBL document CHEMBL1128545, “Effect of a chiral 4-alkyl substituent in hallucinogenic amphetamines” (J Med Chem, 1995).

Experiments:
[1] = molecular target: Serotonin 2 (5-HT2) receptor (Rattus norvegicus, UniProt P30994+P08909+P14842); experiment: Binding affinity against 5-hydroxytryptamine 2 receptor from rat frontal cortex using [125]-(R)-DOI as radioligand; format: tissue-based
Procedure, shortened: (§1)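 Rat frontal cortex (male Sprague–Dawley) homogenized in 0.32 M sucrose, preincubated twice 10 min at 37 °C; assay in 50 mM Tris HCl pH 7.4 with EDTA, ascorbate, 10 mM MgCl2, 10 µM pargyline, 200–400 µg protein. Triplicates, 3–4 experiments; parameters fitted by EBDA/LIGAND.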

Rattus norvegicus [2] = organism: Rattus norvegicus; experiment: Potency against LSD trained rat, activity is expressed as ED50; format: functional
[3] = Hill coefficient of the compound
Procedure, shortened: as §1, with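 “protein. Displacement of 0.25 nM [125I]-(R)-DOI, 15 min at 37 °C, GF/C filtration, γ-counting.” for “protein.”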

Rattus norvegicus [4] = experiment: Percentage of rats selecting the drug lever (% SDL) for dose 0.87(umol/kg); format: functional
Procedure, shortened: (§2)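 Drugs are given ip in saline. Test sessions run under extinction and end at 50 presses on one lever. Rats must hold 85% accuracy on training days. The read-out is the percentage of rats choosing the drug lever at each dose.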

Rattus norvegicus [5] = experiment: Percentage of rats selecting the drug lever (% SDL) for dose 5.22(umol/kg); format: functional; procedure, shortened: as §2
Rattus norvegicus [6] = experiment: Percentage of rats selecting the drug lever (% SDL) for dose 3.48(umol/kg); format: functional; procedure, shortened: as §2
Rattus norvegicus [7] = experiment: Percentage of rats selecting the drug lever (% SDL) for dose 1.74(umol/kg); format: functional; procedure, shortened: as §2
Rattus norvegicus [8] = experiment: Percentage of rats selecting the drug lever (% SDL) for dose 6.96(umol/kg); format: functional; procedure, shortened: as §2
Rattus norvegicus [9] = experiment: Percentage of rats selecting the drug lever (% SDL) for dose 13.91(umol/kg); format: functional; procedure, shortened: as §2
Rattus norvegicus [10] = experiment: Percentage of rats selecting the drug lever (% SDL) for dose 3.48 (umol/kg); format: functional; procedure, shortened: as §2
Rattus norvegicus [11] = experiment: Percentage of rats selecting the drug lever (% SDL) for dose 0.012 (umol/kg); format: functional; procedure, shortened: as §2
Rattus norvegicus [12] = experiment: Percentage of rats selecting the drug lever (% SDL) for dose 0.047(umol/kg); format: functional; procedure, shortened: as §2
Rattus norvegicus [13] = experiment: Percentage of rats selecting the drug lever (% SDL) for dose 0.186 (umol/kg); format: functional; procedure, shortened: as §2
Rattus norvegicus [14] = experiment: Percentage of rats selecting the drug lever (% SDL) for dose 0.093(umol/kg); format: functional; procedure, shortened: as §2
Rattus norvegicus [15] = experiment: Percentage of rats selecting the drug lever (% SDL) for dose 0.024(umol/kg); format: functional; procedure, shortened: as §2
Rattus norvegicus [16] = experiment: Percentage of rats selecting the drug lever (% SDL) for dose 0.77(umol/kg); format: functional; procedure, shortened: as §2
Rattus norvegicus [17] = experiment: Percentage of rats selecting the drug lever (% SDL) for dose 0.51(umol/kg); format: functional; procedure, shortened: as §2
Rattus norvegicus [18] = experiment: Percentage of rats selecting the drug lever (% SDL) for dose 2.04(umol/kg); format: functional; procedure, shortened: as §2
Rattus norvegicus [19] = experiment: Percentage of rats selecting the drug lever (% SDL) for dose 1.02(umol/kg); format: functional; procedure, shortened: as §2

Q: For `CC[C@H](C)c1cc(OC)c(CC(C)N)cc1OC` (stereo partly drawn), which Ki [1] is on record?
A: Its Ki is 7.87 nM.

Q: What about the ED50 (Rattus norvegicus [2]) of the same molecule?
A: The ED50 was 4.76 µmol/kg.

Q: And the Hill coefficient [3]?
A: The Hill coefficient was 1.06.

Q: What does the source list for `CC[C@@H](C)c1cc(OC)c(CC(C)N)cc1OC` (stereo partly drawn)?
A: Ki [1]: 7.84 nM; SDL (Rattus norvegicus [4]): 0%; SDL (Rattus norvegicus [5]): 80%; SDL (Rattus norvegicus [6]): 50%; ED50 (Rattus norvegicus [2]): 3.08 µmol/kg; SDL (Rattus norvegicus [7]): 25%; Hill coefficient [3]: 1

Q: For `CCC(C)c1cc(OC)c(CC(C)N)cc1OC` (stereo not drawn), which SDL (Rattus norvegicus [8]) is on record?
A: The SDL was 70%.

Q: What about the SDL (Rattus norvegicus [9]) of the same molecule?
A: Its SDL is 90%.

Q: What about the SDL (Rattus norvegicus [10]) of the same molecule?
A: The SDL was 60%.

Q: What about the ED50 (Rattus norvegicus [2]) of the same molecule?
A: The ED50 was 3.69 µmol/kg.

Q: And the SDL (Rattus norvegicus [7])?
A: The SDL was 18%.

Q: For `CCN(CC)C(=O)[C@@H]1C=C2c3cccc4[nH]cc(c34)C[C@H]2N(C)C1` [LYSERGIDE], which SDL (Rattus norvegicus [11]) is on record?
A: The SDL was 13%.

Q: What about the SDL (Rattus norvegicus [12]) of the same molecule?
A: The SDL was 38%.

Q: And the SDL (Rattus norvegicus [13])?
A: The SDL was 100%.

Q: And the SDL (Rattus norvegicus [14])?
A: Its SDL is 89%.

Q: And the ED50 (Rattus norvegicus [2])?
A: Its ED50 is 0.02 µmol/kg.

Q: What about the SDL (Rattus norvegicus [15]) of the same molecule?
A: The SDL was 13%.

Q: And the Hill coefficient [3]?
A: Its Hill coefficient is 1.18.

Q: For `COc1cc(CC(C)N)c(OC)cc1C` (stereo not drawn) [DOM], which SDL (Rattus norvegicus [16]) is on record?
A: Its SDL is 67%.

Q: And the SDL (Rattus norvegicus [17])?
A: The SDL was 13%.

Q: What about the SDL (Rattus norvegicus [18]) of the same molecule?
A: The SDL was 100%.

Q: And the ED50 (Rattus norvegicus [2])?
A: Its ED50 is 0.61 µmol/kg.

Q: And the SDL (Rattus norvegicus [19])?
A: Its SDL is 67%.

Q: What about the Hill coefficient [3] of the same molecule?
A: Its Hill coefficient is 0.89.
